High-throughput results deposited in PubChem BioAssay by Johns Hopkins Ion Channel Center.
KCNK9 block – human KCNK9 channel inhibition | AID 488922 | B-score at 10 µM | 1.2% of 310,000 active | HEK293 KCNK9, FluxOR thallium flux fluorescence; active compounds read low;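 active means ratio B-score over 3 SD below the library mean, with starting fluorescence within 5 SD of its mean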;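 further: negative B-score means less thallium flux so channel inhibition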
KCNQ1 block – human KCNQ1 channel inhibition; 1.3% of 310,000 active; AID 2642; P51787; CHO-K1 KCNQ1, FluxOR thallium flux fluorescence; active compounds read high; B-score at 10 µM;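 active means compounds whose thallium flux B-score, printed positive for inhibition, exceeds three library SD while starting fluorescence stays within three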;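 further: channel opened by potassium depolarization with thallium stimulus after 20 min compound exposure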
hERG rescue – shields human hERG channel from block by proarrhythmic agents; Q12809; CHO-hERG, FluxOR thallium flux, dofetilide IC70 present; activation (rescue from dofetilide block), less the hit threshold, % at 10 µM; AID 1511; 0.51% of 310,000 active;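 active means activation above the mean of controls blocked by dofetilide plus 5 SD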;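 further: thallium influx through hERG after potassium depolarization seen as dye fluorescence rise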
Target sequence (Q12809 whole entry, looked up): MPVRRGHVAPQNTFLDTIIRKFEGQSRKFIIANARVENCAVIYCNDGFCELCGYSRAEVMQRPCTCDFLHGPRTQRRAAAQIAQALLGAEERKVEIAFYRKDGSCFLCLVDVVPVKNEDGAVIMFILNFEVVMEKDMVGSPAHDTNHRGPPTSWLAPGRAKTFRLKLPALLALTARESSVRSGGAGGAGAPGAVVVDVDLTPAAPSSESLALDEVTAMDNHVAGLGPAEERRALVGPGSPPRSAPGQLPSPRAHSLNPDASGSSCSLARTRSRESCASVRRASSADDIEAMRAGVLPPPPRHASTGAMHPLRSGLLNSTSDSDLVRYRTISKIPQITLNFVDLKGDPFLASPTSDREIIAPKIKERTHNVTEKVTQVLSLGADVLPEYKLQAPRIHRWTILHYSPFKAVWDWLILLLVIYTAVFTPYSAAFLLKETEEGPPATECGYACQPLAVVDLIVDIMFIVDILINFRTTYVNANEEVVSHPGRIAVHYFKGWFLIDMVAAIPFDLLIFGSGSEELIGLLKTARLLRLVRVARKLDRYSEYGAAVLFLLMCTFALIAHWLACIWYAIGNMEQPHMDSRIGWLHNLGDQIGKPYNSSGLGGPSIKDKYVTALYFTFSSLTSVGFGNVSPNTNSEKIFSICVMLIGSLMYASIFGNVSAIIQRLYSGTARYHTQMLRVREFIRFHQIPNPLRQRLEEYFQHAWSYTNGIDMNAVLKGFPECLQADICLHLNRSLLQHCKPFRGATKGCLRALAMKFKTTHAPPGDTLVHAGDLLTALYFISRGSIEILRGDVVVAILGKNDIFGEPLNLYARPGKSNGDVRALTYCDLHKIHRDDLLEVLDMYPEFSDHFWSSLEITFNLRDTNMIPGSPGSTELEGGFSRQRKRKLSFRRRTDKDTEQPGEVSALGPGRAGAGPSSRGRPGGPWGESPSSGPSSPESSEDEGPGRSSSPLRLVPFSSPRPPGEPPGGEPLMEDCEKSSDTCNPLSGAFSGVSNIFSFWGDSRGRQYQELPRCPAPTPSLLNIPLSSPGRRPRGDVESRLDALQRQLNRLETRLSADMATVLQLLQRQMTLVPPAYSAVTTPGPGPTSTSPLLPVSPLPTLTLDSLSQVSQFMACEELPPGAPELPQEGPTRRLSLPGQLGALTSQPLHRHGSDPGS
KCNK3 block – human KCNK3 channel inhibition, primary screen; 0.84% of 340,000 active; B-score at 10 µM; CHO-KCNK3 thallium flux, FluxOR fluorescence; active compounds read low;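 active means B-score under library mean minus 4 SD, starting fluorescence ratio at most library mean plus 5 SD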;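 further: more negative B-score means stronger inhibition of thallium flux through KCNK3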
Kir21 inh – Kir2.1 (mouse) channel inhibition | B-score at 10 µM | P35561 | HEK293-Kir2.1, FluxOR thallium flux fluorescence; active compounds read low | AID 1672 | 0.85% of 310,000 active;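 active means fluorescence ratio B-score at or below minus 3 SD of library scores, with starting-brightness B-score within 2 SD, cut at about -4.2 in these data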;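 further: channel flux triggered by added potassium and thallium sulfate stimulus; B-score of peak minus minimum fluorescence over baseline after thallium stimulus; more negative B-score means stronger Kir2.1 block with less thallium influx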
KCNQ1 pot – human KCNQ1 channel potentiation or activation. 0.35% of 310,000 active. AID 2648. B-score at 10 µM. P51787. CHO-K1 KCNQ1, thallium flux FluxOR fluorescence; active compounds read high;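 active means fluorescence ratio B-score, a plate-corrected score, at least three library SD, with initial intensity B-score within 5 SD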
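assay system = CHO-K1 cells stably expressing KCNQ1 | medium = assay buffer, equal DMSO in all wells | timing = 37 °C overnight plating, 90-min dark dye load, 20-min compound pretreatment | measured by = kinetic FluxOR thallium fluorescence, 10-s 1-Hz baseline, 110-s post-stimulus read | measure = fluorescence change relative to baseline, converted to B score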
KCNK9 block conf – human KCNK9 inhibitor confirmation | shares compounds with KCNK9 block | HEK293 KCNK9 cells, FluxOR thallium flux fluorescence | inhibition, % at 10 µM | 43% of 4,900 active;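 active means thallium signal inhibited by more than 5 SD of the compound-free buffer control wells, on both duplicate plates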
Kir21 sel – mouse Kir2.1 off-target activity of KCNK9 modulators | shares compounds with KCNK9 block | Kir2.1 cells, FluxOR thallium flux fluorescence | inhibition, % at 10 µM | 4% of 4,900 active | AID 492993;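 active means thallium signal drop more than 5 SD beyond the mean of the no-compound control wells, seen in both duplicate plates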;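 further: signal is fluorescence rise after thallium addition divided by baseline fluorescence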
HEK293 Tl ctr – second counter-screen for KCNK9 modulators: effect in non-induced cells. shares compounds with KCNK9 block. non-induced KCNK9-HEK293, FluxOR thallium flux. inhibition, % at 10 µM. 40% of 4,900 active. AID 492997;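 active means thallium signal drop beyond 5 SD of the untreated control mean, on both duplicate plates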
Numbers stand for hits; - = inactive; . = no result given. Compounds with a hit are over-represented: about 3.7% of the library has one in this group of screens.

SMILES | KCNK9 block | KCNQ1 block | hERG rescue | KCNK3 block | Kir21 inh | KCNQ1 pot | KCNK9 block conf | Kir21 sel | HEK293 Tl ctr
O=C1CSC(c2cccnc2)N1C1CCCCC1 (stereo not drawn) | - | - | - | - | - | - | . | . | .
O=C(NN=Cc1ccccc1OC(F)F)c1ccc(NS(=O)(=O)c2cccs2)cc1 | . | . | . | - | . | . | . | . | .
Cn1cc(CN2CCN(c3ccccc3)CC2)c2ccccc21 | - | - | - | - | - | - | - | - | -
Cc1ccccc1SCC(=O)OCC(=O)NCCNC(=O)COC(=O)CSc1ccccc1C | - | - | - | - | - | - | . | . | .
Cc1nn(C)c(C(=O)Nc2c(C)nn(Cc3c(F)c(F)c(F)c(F)c3F)c2C)c1Br | - | - | - | - | - | - | . | . | .
CSCC(=O)Nc1ccc(F)c(Cl)c1 | - | - | - | - | - | - | - | - | -
CN(C)c1ccc(/C=C2\SC(N3CCCCC3)=NC2=O)cc1 | - | - | - | - | - | - | . | . | .
CN(CCc1ccccc1)C(=O)c1cc(COc2ccc(F)cc2Cl)on1 | - | - | - | - | - | - | - | - | -
COc1ccc(C(=O)Nn2c(SCc3cccc([N+](=O)[O-])c3)nc3ccccc3c2=O)cc1 | -12 | - | - | - | - | - | 68% | - | 32%
COc1ccc(CCNc2cc(C)nc3c(-c4ccccc4)cnn23)cc1OC | - | - | - | - | - | - | . | . | .
Cc1ccc(CSc2nc3ccccc3c(=O)[nH]2)cc1 | -9 | - | - | - | - | - | - | - | 29%
COc1cc(CCC(=O)OCC(=O)Nc2ccc(F)cc2F)cc(OC)c1OC | - | - | - | - | - | - | . | . | .
CC(=O)c1cc(Cl)ccc1OCc1cccc(S(=O)(=O)N2CCOCC2)c1 | - | - | - | - | - | - | . | . | .
O=C(O)c1ccc(OS(=O)(=O)c2ccc(Cl)s2)c(Cl)c1 | . | . | . | - | . | . | . | . | .
CC(C)CNC(=O)N1c2ccccc2Sc2ccccc21 | - | - | - | - | - | - | - | - | -
C/C(=N\NC(=S)NCCc1ccccc1)c1cccs1 | - | - | - | - | - | - | - | - | -
Cc1ccc2oc(C(=O)N(C)Cc3ccon3)c(C)c2c1 | - | - | - | - | - | - | . | . | .
CC1CCN(CC(=O)n2c3c(c4ccccc42)CCCC3)CC1 | - | - | - | - | - | - | - | - | -
Cc1ccccc1N1CCN(CCCN2C(=O)CC(=C(c3ccccc3)c3ccccc3)C2=O)CC1 | - | - | - | - | - | - | - | - | -
COc1ccccc1OCC(=O)NCCSCc1ccc(Cl)cc1 | - | - | - | - | -4.71 | - | - | - | -
COc1cc(/C=N/OCC(=O)NC2CCCCC2)ccc1OCc1ccccc1 | - | - | - | - | - | - | . | . | .
CCc1ccc(CSc2nccn2-c2ccccc2)cc1 | - | - | - | - | -4.89 | - | - | - | -
CCCCn1c(SCc2cccc([N+](=O)[O-])c2)nc2ccsc2c1=O | -16 | 6 | - | - | - | - | 80% | - | 38%
CCN(CC)c1ccc(/C=N/N2CCN(Cc3ccc(C)cc3C)CC2)c(O)c1 | - | - | - | - | - | - | - | - | -
Cc1ccc(C)c(-c2cc(C(=O)N/N=C/c3cccnc3)c3ccccc3n2)c1 | -12.9 | - | - | -9.95 | - | - | 53.5% | - | 31.5%
SMILES | KCNK9 block | KCNQ1 block | hERG rescue | KCNK3 block | Kir21 inh | KCNQ1 pot | KCNK9 block conf | Kir21 sel | HEK293 Tl ctr
Cc1cccc(C)c1NC(=O)CN(C)C(=O)c1cccc(NS(=O)(=O)c2ccccc2)c1 | - | - | - | - | - | - | . | . | .
CCn1c(=O)c(C(=O)NNC(=O)c2ccccc2)c(O)c2ccccc21 | - | - | - | - | - | - | . | . | .
CN(C)C(CNC(=O)c1cc(S(=O)(=O)N(C)c2ccc(F)cc2)ccc1Cl)c1cccs1 (stereo not drawn) | . | . | . | - | . | . | . | . | .
CN(C)c1nc(SCc2ccc(Cl)cc2)nc2c1CCCC2 | -9.9 | - | - | - | - | - | 34% | - | 56%
CN(C)CCN(C(=O)c1ccc2c(c1)OCCO2)c1nc2ccc(Cl)cc2s1 | - | - | - | - | - | - | . | . | .
Cc1nc(=O)c(-c2ccccc2)c(C)n1-c1ccccc1 | - | - | - | - | - | - | . | . | .
CC(=O)Nc1ccc(S(=O)(=O)NCC(=O)OCC(=O)N2CCCCCC2)cc1 | . | . | . | - | . | . | . | . | .
O=C(O)CC(CC(=O)Nc1ccc(-c2ccccc2)cc1)c1ccccc1 (stereo not drawn) | - | - | - | - | - | - | . | . | .
COc1ccc(C(=O)C2CCCN(C(=O)c3ccc(C(C)=O)s3)C2)c(C)c1 (stereo not drawn) | - | - | - | - | - | - | - | - | -
COc1cccc(C2(O)CC(C(F)(F)F)=NN2C(=O)c2ccccn2)c1 (stereo not drawn) | - | - | - | - | - | - | . | . | .
O=C(Oc1ccccc1)c1cccc2cccc(C(=O)Oc3ccccc3)c12 | -9.2 | - | - | - | - | - | 42% | - | 26%
CSc1nc(S(=O)(=O)c2ccc(C)cc2)c(Cl)s1 | - | - | - | - | - | - | . | . | .
O=C(NCCSCc1c(F)cccc1Cl)Nc1ccccc1 | - | - | - | - | - | - | . | . | .
CN(C)S(=O)(=O)Oc1ccsc1C(=O)Nc1ccc(Cl)cc1 | -11 | - | - | -11 | - | - | 33% | - | 40%
CCOC(=O)c1c(NC(=S)Nc2ccccc2)sc2c1CC(C)(C)SC2 | -9.1 | 8 | - | - | - | - | - | - | 33%
CCn1c(=N)n(CC(O)c2ccccc2)c2ccccc21 (stereo not drawn) | - | - | - | - | - | - | . | . | .
CC1CCN(c2ccc3c(c2)S(=O)(=O)c2ccccc2C3=O)CC1 | - | - | - | - | - | - | . | . | .
CCCN1C(=O)SC(CC(=O)Nc2cccc3ccccc23)C1=O (stereo not drawn) | - | - | - | - | - | - | . | . | .
COc1ccc([N+](=O)[O-])cc1NC(=O)C(C)N(C)Cc1ccc(Br)cc1 (stereo not drawn) | -8.6 | - | - | - | - | - | 31% | - | 38%
O=[N+]([O-])c1cccc2ccc(/C=C/c3ccc(F)cc3)nc12 | -13 | - | - | - | - | - | 48% | - | 32%
c1ccc(Cc2noc(CN3CCN(C4CCc5ccccc5C4)CC3)n2)cc1 (stereo not drawn) | - | - | - | - | - | - | - | - | -
